System: HEK-293T
Assay: Multiplex assay against HEK293T;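 on Population Tubulin-Different-Phenotype (%): share of the cells with healthy nuclei that show this phenotype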
Type: toxicity, cell-based
Details: human
Procedure, shortened: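 Values for tubulin, mitochondrial-mass and membrane-permeability phenotypes are per cents of cells with healthy nuclei. These cells were identified by CellPathfinder machine-learning gating of live cells that had been stained at seeding with Hoechst33342, BioTracker Green Microtubule Cytoskeleton Dye, MitoTracker Red and Annexin V Alexa Fluor 680 and imaged on a CQ1 microscope at 37°C and 5% CO2 after compound addition. The gating first set Hoechst high-intensity objects apart from normal cells, then split normal cells into healthy, pyknosed or fragmented nuclei, and pyknosed cells into mitotic or apoptotic.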

[1] = 24 h, 10 µM, compound concentration 10 uM, replicate 1
[2] = 24 h, 10 µM, compound concentration 10 uM, replicate 2
[3] = 48 h, 1 µM, compound concentration 1 uM, replicate 1
[4] = 48 h, 1 µM, compound concentration 1 uM, replicate 2
[5] = 48 h, 10 µM, compound concentration 10 uM, replicate 1
[6] = 48 h, 10 µM, compound concentration 10 uM, replicate 2

CC(C)c1cc(Nc2nc(N3CCC[C@H](N)C3)ncc2C(N)=O)cc(C(C)C)n1
Population Healthy Nuclei (%) [1]: 2%
Population Hoechst High Intensity Objects (%) [1]: 22%
Population Membrane Permeable-Phenotype (%) [1]: 0%
Population Mitochondria Different-Phenotype (%) [1]: 100%
Population Mitotic Cells (%) [1]: 9%
Population Normal (%) [1]: 77%
Population Pyknosed Nuclei (%) [1]: 82%
Population Tubulin-Different-Phenotype (%) [1]: 28%
Total Cell Count [1]: 321
Population Apoptotic (%) [2]: 89%
Population Fragmented Nuclei (%) [2]: 11%
Population Healthy Nuclei (%) [2]: 15%
Population Hoechst High Intensity Objects (%) [2]: 8%
Population Membrane Permeable-Phenotype (%) [2]: 10%
Population Mitochondria Different-Phenotype (%) [2]: 40%
Population Mitotic Cells (%) [2]: 10%
Population Normal (%) [2]: 91%
Population Pyknosed Nuclei (%) [2]: 72%
Population Tubulin-Different-Phenotype (%) [2]: 70%
Total Cell Count [2]: 206
Population Apoptotic (%) [3]: 72%
Population Fragmented Nuclei (%) [3]: 13%
Population Healthy Nuclei (%) [3]: 39%
Population Hoechst High Intensity Objects (%) [3]: 15%
Population Membrane Permeable-Phenotype (%) [3]: 2%
Population Mitochondria Different-Phenotype (%) [3]: 85%
Population Mitotic Cells (%) [3]: 27%
Population Normal (%) [3]: 84%
Population Pyknosed Nuclei (%) [3]: 46%
Population Tubulin-Different-Phenotype (%) [3]: 95%
Total Cell Count [3]: 246
Population Apoptotic (%) [4]: 66%
Population Fragmented Nuclei (%) [4]: 7%
Population Healthy Nuclei (%) [4]: 55%
Population Hoechst High Intensity Objects (%) [4]: 7%
Population Membrane Permeable-Phenotype (%) [4]: 3%
Population Mitochondria Different-Phenotype (%) [4]: 81%
Population Mitotic Cells (%) [4]: 33%
Population Normal (%) [4]: 92%
Population Pyknosed Nuclei (%) [4]: 36%
Population Tubulin-Different-Phenotype (%) [4]: 96%
Total Cell Count [4]: 213
Population Apoptotic (%) [5]: 71%
Population Fragmented Nuclei (%) [5]: 22%
Population Healthy Nuclei (%) [5]: 2%
Population Hoechst High Intensity Objects (%) [5]: 17%
Population Membrane Permeable-Phenotype (%) [5]: 0%
Population Mitochondria Different-Phenotype (%) [5]: 100%
Population Mitotic Cells (%) [5]: 28%
Population Normal (%) [5]: 82%
Population Pyknosed Nuclei (%) [5]: 74%
Population Tubulin-Different-Phenotype (%) [5]: 57%
Total Cell Count [5]: 341
Population Apoptotic (%) [6]: 92%
Population Fragmented Nuclei (%) [6]: 23%
Population Healthy Nuclei (%) [6]: 26%
Population Hoechst High Intensity Objects (%) [6]: 7%
Population Membrane Permeable-Phenotype (%) [6]: 13%
Population Mitochondria Different-Phenotype (%) [6]: 64%
Population Mitotic Cells (%) [6]: 7%
Population Normal (%) [6]: 92%
Population Pyknosed Nuclei (%) [6]: 50%
Population Tubulin-Different-Phenotype (%) [6]: 91%
Total Cell Count [6]: 182
Population Apoptotic (%) (replicate 1): 30%
Population Fragmented Nuclei (%) (replicate 1): 5%
Population Healthy Nuclei (%) (replicate 1): 23%
Population Hoechst High Intensity Objects (%) (replicate 1): 12%
Population Membrane Permeable-Phenotype (%) (replicate 1): 0%
Population Mitochondria Different-Phenotype (%) (replicate 1): 74%
Population Mitotic Cells (%) (replicate 1): 69%
Population Normal (%) (replicate 1): 87%
Population Pyknosed Nuclei (%) (replicate 1): 71%
Population Tubulin-Different-Phenotype (%) (replicate 1): 3%
